Converted amounts (≈) assume the structure as drawn. The source made the active and inactive calls. No cut-off for these calls is given here.
How the values were obtained:
[1] = test system: Staphylococcus aureus; experiment: Antimicrobial activity against Staphylococcus aureus NCTC 4163 at 400 ug after 18 hrs by disc-diffusion method; assay type: functional; conditions: NCTC 4163, 18 h, read-out: IZ
Method in brief: (§1)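 Disc diffusion on Mueller-Hinton II agar per CLSI; 9 mm paper discs loaded with 400 µg compound from DMSO solution, dried, placed on agar; growth inhibition zone diameter read after 18 h at 35°C.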

[2] = test system: Micrococcus luteus; experiment: Antimicrobial activity against Micrococcus luteus ATCC 9341 at 400 ug after 18 hrs by disc-diffusion method; assay type: functional; conditions: ATCC 9341, 18 h, read-out: IZ; method in brief: as §1
[3] = test system: Yellow fever virus; experiment: Antiviral activity against Yellow fever virus 17D infected in BHK cells assessed as protection against virus-induced cytopathogenicity after 3 to 4 days by MTT assay; assay type: functional, cell-based
[4] = Cytotoxicity against human MT4 cells; assay type: cell-based
[5] = test system: Poliovirus 1; experiment: Antiviral activity against Poliovirus type 1 ATCC VR-1562 infected in African green monkey Vero 76 cells assessed as reduction of virus-plaque formation after 2 days by crystal violet staining; assay type: functional, organism-based; conditions: Enterovirus C, ATCC VR-1562, Vero, 48 h
[6] = test system: Staphylococcus aureus; experiment: Antimicrobial activity against Staphylococcus aureus ATCC 29213 at 400 ug after 18 hrs by disc-diffusion method; assay type: functional; conditions: ATCC 29213, 18 h, read-out: IZ; method in brief: as §1
[7] = test system: Vaccinia virus; experiment: Antiviral activity against Human Vaccinia virus ATCC VR-1549 infected in African green monkey Vero 76 cells assessed as reduction of virus-plaque formation after 3 days by crystal violet staining; assay type: functional, organism-based; conditions: Orthopoxvirus vaccinia, ATCC VR-1549, Vero, 72 h
[8] = test system: Staphylococcus aureus; experiment: Antimicrobial activity against Staphylococcus aureus ATCC 25923 after 18 hrs by twofold serial microdilution method; assay type: functional; conditions: ATCC 25923, 18 h
[9] = test system: Enterococcus faecalis; experiment: Antimicrobial activity against Enterococcus faecalis ATCC 29212 at 400 ug after 18 hrs by disc-diffusion method; assay type: functional; conditions: ATCC 29212, 18 h, read-out: IZ; method in brief: as §1
[10] = test system: Proteus vulgaris; experiment: Antimicrobial activity against Proteus vulgaris NCTC 4635 at 400 ug after 18 hrs by disc-diffusion method; assay type: functional; method in brief: as §1
[11] = test system: Staphylococcus epidermidis; experiment: Antimicrobial activity against Staphylococcus epidermidis ATCC 12228 at 400 ug after 18 hrs by disc-diffusion method; assay type: functional; conditions: ATCC 12228, 18 h, read-out: IZ; method in brief: as §1
[12] = test system: Staphylococcus epidermidis; experiment: Antimicrobial activity against Staphylococcus epidermidis ATCC 35984 at 400 ug after 18 hrs by disc-diffusion method; assay type: functional; conditions: ATCC 35984, 18 h, read-out: IZ; method in brief: as §1
[13] = test system: Mycobacterium tuberculosis; experiment: Antimycobacterial activity against Mycobacterium tuberculosis H37Rv ATCC 25618; assay type: functional
Method in brief: (§2)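 Classical test-tube successive-dilution method in Youmans' modification of Proskauer and Beck liquid medium with 10% bovine serum. Inoculum came from 14-day cultures. DMSO stock was 10 mg/mL, diluted geometrically in medium. Tubes were incubated at 37 °C. Concentrations tested were 3.1, 6.2, 12.5, 25, 50 and 100 µg/ml. MIC is the minimum concentration inhibiting growth relative to compound-free tubes.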

[14] = test system: Staphylococcus aureus; experiment: Antimicrobial activity against Staphylococcus aureus ATCC 25923 at 400 ug after 18 hrs by disc-diffusion method; assay type: functional; conditions: ATCC 25923, 18 h, read-out: IZ; method in brief: as §1
[15] = test system: Bacillus cereus; experiment: Antimicrobial activity against Bacillus cereus ATCC 11778 at 400 ug after 18 hrs by disc-diffusion method; assay type: functional; conditions: ATCC 11778, 18 h, read-out: IZ; method in brief: as §1
[16] = test system: Staphylococcus epidermidis; experiment: Antimicrobial activity against Staphylococcus epidermidis ATCC 12228 after 18 hrs by twofold serial microdilution method; assay type: functional; conditions: ATCC 12228, 18 h
[17] = test system: Staphylococcus epidermidis; experiment: Antimicrobial activity against Staphylococcus epidermidis ATCC 35984 after 18 hrs by twofold serial microdilution method; assay type: functional; conditions: ATCC 35984, 18 h
[18] = test system: Human alphaherpesvirus 1; experiment: Antiviral activity against Human herpesvirus 1 KOS ATCC VR-1493 infected in African green monkey Vero 76 cells assessed as reduction of virus-plaque formation after 3 days by crystal violet staining; assay type: functional, organism-based; conditions: Human alphaherpesvirus 1, KOS ATCC VR1493, Vero, 72 h
Method in brief: (§3)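 Plaque reduction: Vero-76 at 2x10^5 cells/well grown to confluent monolayers, infected 2 h at 50–100 PFU/well; after removing unadsorbed virus, overlay of D-MEM, 1% inactivated FBS, 0.75% methylcellulose with or without serial compound dilutions; 3 days at 37°C, fixed and stained with crystal violet in 50% ethanol, plaques counted; EC50 by linear regression.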

[19] = test system: Bacillus subtilis; experiment: Antimicrobial activity against Bacillus subtilis ATCC 6633 at 400 ug after 18 hrs by disc-diffusion method; assay type: functional; conditions: ATCC 6633, 18 h, read-out: IZ; method in brief: as §1
[20] = test system: Coxsackievirus B5; experiment: Antiviral activity against Human coxsackievirus B5 ATCC VR-29 infected in African green monkey Vero 76 cells assessed as reduction of virus-plaque formation after 3 days by crystal violet staining; assay type: functional, organism-based; conditions: Enterovirus B, ATCC VR-29, Vero, 72 h; method in brief: as §3
[21] = test system: Vesicular stomatitis virus; experiment: Antiviral activity against Vesicular stomatitis virus ATCC VR 1540 infected in African green monkey Vero 76 cells assessed as reduction of virus-plaque formation after 2 days by crystal violet staining; assay type: functional, organism-based; conditions: ATCC VR 1540, Vero, 48 h
[22] = test system: Mammalian orthoreovirus 1; experiment: Antiviral activity against Reovirus type-1 ATCC VR-214 infected in BHK cells assessed as protection against virus-induced cytopathogenicity after 3 to 4 days by MTT assay; assay type: functional, cell-based; conditions: Mammalian orthoreovirus 1, ATCC VR-214, BHK
Method in brief: (§4)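 Cells seeded in 96-well plates (BHK 5x10^4, MDBK 3x10^4 cells/well), grown overnight to confluence, infected at m.o.i. 0.01 (BHK for Reo-1, MDBK for BVDV); serial compound dilutions in maintenance medium with 0.5% inactivated FBS added after 1 h; viability by MTT after 3–4 days at 37°C; EC50 for 50% protection by linear regression.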

[23] = test system: Staphylococcus aureus; experiment: Antimicrobial activity against Staphylococcus aureus ATCC 29213 after 18 hrs by twofold serial microdilution method; assay type: functional; conditions: ATCC 29213, 18 h
[24] = test system: Enterococcus hirae; experiment: Antimicrobial activity against Enterococcus hirae ATCC 10541 at 400 ug after 18 hrs by disc-diffusion method; assay type: functional; method in brief: as §1
[25] = Cytotoxicity against African green monkey Vero 76 cells assessed as cell viability after 48 to 96 hrs by crystal violet staining; assay type: cell-based; conditions: chlorocebus sabaeus
[26] = test system: Staphylococcus aureus; experiment: Antimicrobial activity against Staphylococcus aureus NCTC 4163 after 18 hrs by twofold serial microdilution method; assay type: functional; conditions: NCTC 4163, 18 h
[27] = Antiviral activity against Bovine viral diarrhea virus 1-NADL ATCC VR-534 infected in MDBK cells assessed as protection against virus-induced cytopathogenicity after 3 to 4 days by MTT assay; assay type: functional, cell-based; conditions: Bovine viral diarrhea virus isolates and strains, ATCC VR-534, MDBK; method in brief: as §4
[28] = test system: Human immunodeficiency virus 1; experiment: Antiviral activity against HIV1 3B infected in human MT4 cells assessed as protection against virus-induced cytopathogenicity by MTT assay; assay type: functional, organism-based; conditions: Human immunodeficiency virus 1, 3B
[29] = test system: Micrococcus luteus; experiment: Antimicrobial activity against Micrococcus luteus ATCC 10240 at 400 ug after 18 hrs by disc-diffusion method; assay type: functional; conditions: ATCC 10240, 18 h, read-out: IZ; method in brief: as §1
[30] = test system: Staphylococcus aureus; experiment: Antimicrobial activity against Staphylococcus aureus ATCC 6538 after 18 hrs by twofold serial microdilution method; assay type: functional; conditions: ATCC 6538, 18 h
[31] = Cytotoxicity against BHK cells assessed as cell viability after 48 to 96 hrs by MTT assay; assay type: cell-based, Mesocricetus auratus; conditions: hamster
[32] = Cytotoxicity against bovine MDBK cells assessed as cell viability after 48 to 96 hrs by MTT assay; assay type: cell-based, Bos taurus; conditions: cattle
[33] = test system: Mycobacterium tuberculosis; experiment: Antimycobacterial activity against drug-sensitive Mycobacterium tuberculosis Spec. 192; assay type: functional; method in brief: as §2
[34] = test system: Staphylococcus aureus; experiment: Antimicrobial activity against Staphylococcus aureus ATCC 6538 at 400 ug after 18 hrs by disc-diffusion method; assay type: functional; conditions: ATCC 6538, 18 h, read-out: IZ; method in brief: as §1

Compound | zone of inhibition at 400 µg/disc [1] [mm] | zone of inhibition at 400 µg/disc [2] [mm] | EC50 [3] [µM] | CC50 [4] [µM] | EC50 [5] [µM] | zone of inhibition at 400 µg/disc [6] [mm] | EC50 [7] [µM] | MIC [8] [µg/mL] | zone of inhibition at 400 µg/disc [9] [mm] | zone of inhibition at 400 µg/disc [11] [mm] | zone of inhibition at 400 µg/disc [12] [mm] | MIC [13] [µg/mL] | zone of inhibition at 400 µg/disc [14] [mm] | zone of inhibition at 400 µg/disc [15] [mm] | MIC [16] [µg/mL] | MIC [17] [µg/mL] | CC50 [25] [µM] | CC50 [31] [µM] | CC50 [32] [µM] | MIC [33] [µg/mL] | other results
Fc1ccccc1NC(=S)Nc1cccc(C(F)(F)F)c1 | 18 | 21 | > 54 | 47 | > 64 | 19 | > 64 | 16 (≈ 50.9 µM) | 13 | 20 | 20 | 100 (≈ 318 µM) | 19 | 18 | 16 (≈ 50.9 µM) | 32 (≈ 102 µM) | 64 | 54 | > 100 | 100 (≈ 318 µM) | zone of inhibition at 400 µg/disc ([10]; NCTC 4635, 18 h, read-out: IZ): 11 mm; EC50 [18]: > 64 µM; zone of inhibition at 400 µg/disc [19]: 20 mm; EC50 [20]: > 64 µM; EC50 [21]: > 64 µM; EC50 [22]: > 54 µM; MIC [23]: 16 µg/mL (≈ 50.9 µM); inhibition zone (IZ) [24]: inactive; MIC [26]: 16 µg/mL (≈ 50.9 µM); EC50 [27]: > 100 µM; EC50 [28]: > 47 µM; zone of inhibition at 400 µg/disc [29]: 23 mm; MIC [30]: 16 µg/mL (≈ 50.9 µM); zone of inhibition at 400 µg/disc [34]: 21 mm
FC(F)(F)c1cccc(NC(=S)Nc2ccc(Cl)c(Cl)c2)c1 |  |  |  | 9 |  |  |  |  |  |  |  |  |  |  |  |  | 16 | 9.5 | 10 |  | 
O=c1cnn([C@@H]2O[C@H](CO)[C@@H](O)[C@H]2O)c(=O)[nH]1 [6-AZAURIDINE] |  |  |  |  |  |  |  |  |  |  |  |  |  |  |  |  | 12 |  |  |  | 
NNC(=O)c1ccncc1 [ISONIAZID] |  |  |  |  |  |  |  |  |  |  |  | 6.25 (≈ 45.6 µM) |  |  |  |  |  |  |  | 12.5 (≈ 91.1 µM) | 
CSCCCNC(=S)Nc1cccc(C(F)(F)F)c1 | 19 | 20 | > 100 | 43 | > 100 | 18 | > 100 | 32 (≈ 104 µM) | 13 | 20 | 16 | 50 (≈ 162 µM) | 18 | 19 | 32 (≈ 104 µM) | 64 (≈ 208 µM) | > 100 | > 100 | > 100 | 100 (≈ 324 µM) | inhibition zone (IZ) [10]: inactive; EC50 [18]: > 100 µM; zone of inhibition at 400 µg/disc [19]: 18 mm; EC50 [20]: > 100 µM; EC50 [21]: > 100 µM; EC50 [22]: > 100 µM; MIC [23]: 32 µg/mL (≈ 104 µM); inhibition zone (IZ) [24]: inactive; MIC [26]: 32 µg/mL (≈ 104 µM); EC50 [27]: > 100 µM; EC50 [28]: > 43 µM; zone of inhibition at 400 µg/disc [29]: 16 mm; MIC [30]: 32 µg/mL (≈ 104 µM); zone of inhibition at 400 µg/disc [34]: 18 mm
Nc1nc2c(ncn2COCCO)c(=O)[nH]1 [ACYCLOVIR] |  |  |  |  |  |  |  |  |  |  |  |  |  |  |  |  | 13 |  |  |  | 
